Shown are actives, neighbours in structure and some others; about 9.8% of the full set was active somewhere.
L major viab: Leishmania major promastigote growth inhibition, primary screen | Leishmania major promastigotes, resazurin fluorescence viability | 200,000 tested, 9% active | inhibition, % at 10 µM; in the data active = inhibition above about 50%;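 also: promastigotes grown with compound for 44 hours at 28 °C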
PMI act hi M6P: human PMI activators, high substrate, primary screen, biochemical, fluorescence intensity, near-saturating mannose 6-phosphate | coupled PMI enzyme assay, resazurin fluorescence, 20 min; hits give high values; 1 = untreated enzyme, 0 = substrate-free blank | activation factor at 20 µM | 190,000 tested, 0.34% active | AID 1216, 2008;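 active = activation factor of 2 or more at 20 µM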
Target sequence (P34949 whole entry, looked up): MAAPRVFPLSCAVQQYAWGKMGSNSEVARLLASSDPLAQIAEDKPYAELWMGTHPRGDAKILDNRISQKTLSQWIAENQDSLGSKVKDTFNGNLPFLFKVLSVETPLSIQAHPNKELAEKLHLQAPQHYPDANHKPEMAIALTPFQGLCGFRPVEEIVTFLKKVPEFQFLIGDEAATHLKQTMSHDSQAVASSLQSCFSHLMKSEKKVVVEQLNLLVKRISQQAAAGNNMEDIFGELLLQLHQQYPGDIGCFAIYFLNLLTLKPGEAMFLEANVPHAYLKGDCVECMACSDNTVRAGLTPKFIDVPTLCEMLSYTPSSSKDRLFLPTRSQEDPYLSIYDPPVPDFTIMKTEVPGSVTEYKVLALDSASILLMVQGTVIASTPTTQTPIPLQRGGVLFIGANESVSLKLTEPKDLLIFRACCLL
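Test system: Human PMI in coupled enzyme assay | Input: 15 ng/mL PMI | Medium: HEPES-buffered pH 7.4 with magnesium and detergent | Compound: One concentration, 20 µM, in 1% DMSO | Incubation: Enzyme reaction with compound 20 min at room temperature | Detection: Diaphorase-driven resazurin-to-resorufin fluorescence, excitation 544, emission 590 nm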
m-calpain inh: inhibitors of pig calpain II, primary screen, biochemical, fluorogenic peptide substrate, 1536-well. purified calpain II, 30 min. inhibition, % at 16 µM. 220,000 tested, 0.37% active. AID 1236, 2008;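 active = inhibition above about 50%, limit read from the data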
PMI activator: activators of human PMI, primary screen, biochemical, fluorescence intensity, near-Km mannose 6-phosphate; 190,000 tested, 0.005% active; purified human PMI, coupled resazurin fluorescence, 20 min; hits give high values; 1 = vehicle control, 0 substrate-free wells; Mannose-6-phosphate isomerase (Homo sapiens), P34949; activation factor at 20 µM;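 active = activation factor of 2 or more at 20 µM, relative to plate controls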
WT yeast gro inh: growth inhibition of WT strain, primary screen, mitochondrial fusion inhibitor project, WT and mutant strains, chemical genetic; 190,000 tested, 2.1% active; inhibition, % at 10 µM; mitochondrial fusion phenotypic screen; in the data active = inhibition above about 58%; tested in S. cerevisiae
Rad51 HR inh: human RAD51 strand exchange inhibitors, primary screen, biochemical, fluorescence; inhibition, % at 10 µM; hRad51 DNA strand exchange, fluorescence dequenching; DNA repair protein RAD51 homolog 1 (Homo sapiens), Q06609; 200,000 tested, 0.085% active; AID 1385, 2008;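 active = inhibition above 40% at the single screening dose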;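 also: 0% = DMSO control wells and 100% = blanks with heterologous ssDNA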
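Material: hRad51 filaments on single-stranded DNA; Reagent: Donor/quencher-labelled 47-bp dsDNA substrate; Compound: 10 µM final, single point; Schedule: 37 °C 15-min filament assembly, 30-min compound preincubation, 15-min exchange; Technique: FRET fluorescence, excitation 485 nm, emission 520 nm; Benchmarks: control wells and blank wells on each plate.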
Active calls of the source: *.

Screening CC(C)[C@H](NC(=O)c1ccccc1Cl)C(=O)Nc1nc(-c2ccccn2)cs1 returned L major viab 99*, PMI act hi M6P 1, m-calpain inh -27, PMI activator 1.2, WT yeast gro inh 40 and Rad51 HR inh -1.
CCN1C(=O)/C(=C2/C(=O)N3c4c(cc(OC(C)=O)cc42)C(C)=CC3(C)C)SC1=S was read as L major viab 78*, PMI act hi M6P 1.1, m-calpain inh -18, PMI activator 1.2, WT yeast gro inh 12 and Rad51 HR inh 5.
`Cc1ccccc1NC(=S)NCc1ccc(Cl)cc1` gave L major viab 9, PMI act hi M6P 0.9, m-calpain inh 7, PMI activator 0.8, WT yeast gro inh 26 and Rad51 HR inh 0.
`CC(=O)/C(N=Nc1cccc(C(F)(F)F)c1)=C(\C)O` gave L major viab -13, PMI act hi M6P 1.1, m-calpain inh 6, PMI activator 1.1, WT yeast gro inh 10 and Rad51 HR inh -8.
CC1Cc2ccccc2N1C(=S)NC(=O)c1cccc(Br)c1 (centres undefined) was read as L major viab -4, PMI act hi M6P 1.1, m-calpain inh 9, PMI activator 0.8, WT yeast gro inh 60 and Rad51 HR inh 4.
For N#CC1(c2ccccc2)CCC(=O)N1Cc1ccccc1 (centres undefined) the results were m-calpain inh 0.
Screening COc1ccc(-c2nn(-c3ccccc3)cc2/C=N/NC(=S)NC(C)C)cc1OC returned L major viab 61*, PMI act hi M6P 0.9, m-calpain inh -55, PMI activator 0.9, WT yeast gro inh 27 and Rad51 HR inh -30.
Screening CC(C)(O)C#Cc1ccc(CN2CCN(Cc3ccsc3)C(CCO)C2)s1 (centres undefined) returned L major viab -1, PMI act hi M6P 0.9, m-calpain inh -1, PMI activator 0.8, WT yeast gro inh -2 and Rad51 HR inh 5.
`COCc1[nH]nc2c1C(c1ccc(OC)cc1)C(C#N)=C(N)O2` (centres undefined) gave L major viab 11, PMI act hi M6P 0.8, m-calpain inh -15, PMI activator 0.8, WT yeast gro inh 1 and Rad51 HR inh -7.
`O=C(CN1CCOCC1)Nc1ccc(N2CCN(c3ccccc3)CC2)c(F)c1` gave L major viab -12, PMI act hi M6P 0.9, m-calpain inh 5, PMI activator 0.9, WT yeast gro inh -17 and Rad51 HR inh 5.
Screening Clc1ccc(OCCn2ccnc2)c2ccccc12 returned L major viab 96*, PMI act hi M6P 1, m-calpain inh 4, PMI activator 0.9, WT yeast gro inh 13 and Rad51 HR inh 1.
For COc1ccc(NC(=O)[C@@H](NC(=O)c2ccccc2)C(C)C)cc1S(=O)(=O)N1CCCCC1 the results were L major viab 72*, PMI act hi M6P 1, m-calpain inh 28, PMI activator 1 and WT yeast gro inh 9.
Cc1ccc(Cn2c(SCC(=O)N/N=C/c3ccc(C)o3)nc3ccccc32)cc1 was read as L major viab 11, PMI act hi M6P 0.9, m-calpain inh -113, PMI activator 0.9, WT yeast gro inh 45 and Rad51 HR inh 2.
